The source of these data is ChEMBL document CHEMBL1177712, “Synthesis and characterization of in vitro and in vivo profiles of hydroxybupropion analogues: aids to smoking cessation” (J Med Chem, 2010).

Activity calls are given as the source filed them.

The subject of data set [1] is Mus musculus. The experiment in a line: Smoke cessation activity in sc dosed ICR mouse assessed as inhibition of nicotine-induced antinociception administered 15 mins before nicotine challenge measured after 5 mins of nicotine infusion by hotplate assay. The format is functional, organism-based. The essentials: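 Male ICR mice (20–25 g) were pretreated with saline or test drug 15 min before nicotine at 2.5 mg/kg sc. They were tested 5 min later on a 55 °C hot plate (40 s cutoff), and the result was expressed as %MPE. AD₅₀ came from at least four doses, with at least 8 mice per dose.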

In data set [2] the target is Acetylcholine receptor; alpha1/beta1/delta/gamma (Homo sapiens, UniProt P02708+P07510+P11230+Q07001). Kind of data set: Antagonist activity at alpha-1-beta-1-gamma-delta nicotinic receptor in human TE671 cells assessed as inhibition varbamylcholine-induced radiolabeled Rb+ influx at by liquid scintillation counting. The data set is classed as functional, cell-based, TE-671. The essentials: (§1)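 ⁸⁶Rb⁺-loaded human cells were given a 5-min efflux with carbamylcholine at EC₈₀–EC₉₀ plus graded test ligand. Non-specific efflux, taken with 100 μM mecamylamine or buffer, was subtracted. IC₅₀ came from a Hill fit of three independent experiments, with SEM given as a multiplication factor.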
Acetylcholine receptor; alpha1/beta1/delta/gamma, sequence (P02708 whole entry): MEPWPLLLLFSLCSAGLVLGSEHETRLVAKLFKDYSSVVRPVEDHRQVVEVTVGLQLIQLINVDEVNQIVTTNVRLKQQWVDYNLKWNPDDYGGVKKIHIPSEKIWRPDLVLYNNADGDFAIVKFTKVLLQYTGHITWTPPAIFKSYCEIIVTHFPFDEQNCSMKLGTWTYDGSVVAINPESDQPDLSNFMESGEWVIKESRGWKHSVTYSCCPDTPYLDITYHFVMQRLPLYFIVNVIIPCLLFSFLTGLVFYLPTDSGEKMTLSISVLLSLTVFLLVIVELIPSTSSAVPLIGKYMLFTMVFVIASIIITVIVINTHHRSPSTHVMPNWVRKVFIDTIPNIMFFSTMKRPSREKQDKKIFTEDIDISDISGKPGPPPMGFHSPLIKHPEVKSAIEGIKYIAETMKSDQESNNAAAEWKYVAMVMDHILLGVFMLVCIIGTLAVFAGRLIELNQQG
Acetylcholine receptor; alpha1/beta1/delta/gamma, sequence (P07510 whole entry): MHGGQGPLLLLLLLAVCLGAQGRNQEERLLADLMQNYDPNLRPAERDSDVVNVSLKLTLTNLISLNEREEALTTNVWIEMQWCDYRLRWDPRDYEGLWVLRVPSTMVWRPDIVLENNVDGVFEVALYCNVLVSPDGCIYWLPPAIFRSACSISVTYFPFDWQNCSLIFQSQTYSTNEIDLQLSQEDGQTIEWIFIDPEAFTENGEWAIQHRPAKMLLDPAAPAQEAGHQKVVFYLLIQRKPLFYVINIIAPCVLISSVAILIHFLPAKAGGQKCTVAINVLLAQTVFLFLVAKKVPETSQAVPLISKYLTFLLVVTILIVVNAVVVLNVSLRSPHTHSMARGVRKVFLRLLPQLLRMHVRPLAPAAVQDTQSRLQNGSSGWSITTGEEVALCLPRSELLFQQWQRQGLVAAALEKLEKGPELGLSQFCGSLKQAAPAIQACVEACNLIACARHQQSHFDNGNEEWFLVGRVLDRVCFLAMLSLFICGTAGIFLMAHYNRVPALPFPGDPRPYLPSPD
Acetylcholine receptor; alpha1/beta1/delta/gamma, sequence (P11230 whole entry): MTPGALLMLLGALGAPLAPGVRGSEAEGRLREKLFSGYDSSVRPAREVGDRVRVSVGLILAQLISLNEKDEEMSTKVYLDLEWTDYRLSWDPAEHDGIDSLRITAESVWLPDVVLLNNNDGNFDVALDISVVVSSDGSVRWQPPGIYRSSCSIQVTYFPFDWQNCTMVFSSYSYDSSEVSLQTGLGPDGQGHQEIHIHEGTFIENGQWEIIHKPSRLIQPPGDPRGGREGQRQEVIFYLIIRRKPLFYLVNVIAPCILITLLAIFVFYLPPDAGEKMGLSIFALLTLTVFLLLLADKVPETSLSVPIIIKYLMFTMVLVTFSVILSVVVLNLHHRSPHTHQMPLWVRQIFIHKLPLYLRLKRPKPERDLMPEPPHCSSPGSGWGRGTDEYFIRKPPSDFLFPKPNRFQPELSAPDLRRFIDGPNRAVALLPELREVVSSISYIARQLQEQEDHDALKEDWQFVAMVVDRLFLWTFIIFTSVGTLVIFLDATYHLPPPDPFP
Acetylcholine receptor; alpha1/beta1/delta/gamma, sequence (Q07001 whole entry): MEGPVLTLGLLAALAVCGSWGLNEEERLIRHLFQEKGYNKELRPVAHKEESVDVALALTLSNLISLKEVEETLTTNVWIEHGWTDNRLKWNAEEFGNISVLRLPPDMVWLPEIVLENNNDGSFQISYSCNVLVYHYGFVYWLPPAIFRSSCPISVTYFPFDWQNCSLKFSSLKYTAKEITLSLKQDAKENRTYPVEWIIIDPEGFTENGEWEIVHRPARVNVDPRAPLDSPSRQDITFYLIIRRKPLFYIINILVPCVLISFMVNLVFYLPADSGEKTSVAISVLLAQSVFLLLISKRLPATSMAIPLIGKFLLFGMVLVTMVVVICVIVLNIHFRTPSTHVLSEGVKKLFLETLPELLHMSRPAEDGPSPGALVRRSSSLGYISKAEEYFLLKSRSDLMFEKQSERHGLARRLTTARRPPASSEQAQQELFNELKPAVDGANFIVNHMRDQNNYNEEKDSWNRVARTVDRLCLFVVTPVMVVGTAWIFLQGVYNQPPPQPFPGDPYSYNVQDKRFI

The test system of data set [3] is Mus musculus. The experiment in a line: Toxicity in sc dosed ICR mouse assessed occurrence of sedation. Conditions: in vivo. The format is organism-based.
Data set [4] deals with Mus musculus. Kind of data set: Smoke cessation activity in sc dosed ICR mouse assessed as inhibition of nicotine-induced antinociception administered 15 mins before nicotine challenge measured after 5 mins of nicotine infusion by tail-flick assay. The format is functional, organism-based. The procedure, abridged:
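Radiant-heat tail-flick latency was read 5 min later (10 s cutoff; baseline 2–4 s) and expressed as %MPE. AD₅₀ came from at least four doses, with at least 8 mice per dose.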

Another data set has as its system SH-EP1. The experiment in a line: Selectivity ratio of IC50 for alpha4beta2 nicotinic receptor in human SH-EP1 cells to IC50 for IC50 for human NET. The format is cell-based.
Data set [5] deals with Mus musculus. The experiment in a line: Smoke cessation activity in sc dosed ICR mouse assessed as inhibition of nicotine-induced hypothermia administered 15 mins before nicotine challenge measured after 30 mins of nicotine infusion. The data set is classed as functional, organism-based. The procedure, abridged:
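Male ICR mice (20–25 g) were pretreated with test drug or saline 15 min before nicotine at 2.5 mg/kg sc. Rectal temperature was taken before and 30 min after nicotine, and the change was calculated. Room temperature was 21–24 °C. AD₅₀ came from at least four doses, with at least 8 mice per dose.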

Data set [6] concerns the target T1, Neuronal acetylcholine receptor; alpha4/beta4 (Homo sapiens, UniProt P30926+P43681). Kind of data set: Agonist activity at alpha4beta4 nicotinic receptor in human SH-EP1 cells assessed as induction of radiolabeled Rb+ influx at 0.005 to 100 uM by liquid scintillation counting. The format is functional, cell-based. The essentials:
(§2)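 Cells were labelled with ⁸⁶Rb⁺ for at least 4 h, then exposed for 5 min in efflux buffer (pH 7.4) to test ligand alone at ~5 nM to 100 μM. The lines were TE671/RD (muscle α1β1γδ), SH-SY5Y (α3β4*) and transfected SH-EP1-hα4β2 or -hα4β4. Efflux was Cerenkov-counted. Non-specific efflux was subtracted, and results were normalized to specific efflux from carbamylcholine (1 mM; 3 mM for SH-SY5Y).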

Data set [7] concerns Mus musculus. Kind of data set: Smoke cessation activity in sc dosed ICR mouse assessed as inhibition of nicotine-induced increase in locomotor activity administered 15 mins before nicotine challenge measured after 5 mins of nicotine infusion. The data set is classed as functional, organism-based.
Data set [8] deals with Neuronal acetylcholine receptor; alpha4/beta2 (Homo sapiens, UniProt P17787+P43681). Kind of data set: Agonist activity at alpha4beta2 nicotinic receptor in human SH-EP1 cells assessed as induction of radiolabeled Rb+ influx at 0.005 to 100 uM by liquid scintillation counting. The data set is classed as functional, cell-based. The procedure, abridged:
as §2

For data set [9], the target named is T1, Neuronal acetylcholine receptor; alpha4/beta4. The experiment in a line: Antagonist activity at alpha4beta4 nicotinic receptor in human SH-EP1 cells assessed as inhibition varbamylcholine-induced radiolabeled Rb+ influx at by liquid scintillation counting. The data set is classed as functional, cell-based. The essentials:
as §1

Data set [10] relates to Mus musculus. Kind of data set: Toxicity in sc dosed ICR mouse assessed occurrence of convulsion. The format is organism-based. Conditions: in vivo.
Another data set has as its system SH-SY5Y. Kind of data set: Selectivity ratio of IC50 for alpha3beta4 nicotinic receptor in human SH-SY5Y cells to IC50 for IC50 for human NET. The data set is classed as cell-based.
The target in data set [11] is Sodium-dependent serotonin transporter (Homo sapiens, UniProt P31645). The experiment in a line: Inhibition of [3H]serotonin reuptake at human SERT expressed in HEK293 cells after 90 mins by scintillation counting. The data set is classed as cell-based.
Sodium-dependent serotonin transporter, sequence (P31645 whole entry): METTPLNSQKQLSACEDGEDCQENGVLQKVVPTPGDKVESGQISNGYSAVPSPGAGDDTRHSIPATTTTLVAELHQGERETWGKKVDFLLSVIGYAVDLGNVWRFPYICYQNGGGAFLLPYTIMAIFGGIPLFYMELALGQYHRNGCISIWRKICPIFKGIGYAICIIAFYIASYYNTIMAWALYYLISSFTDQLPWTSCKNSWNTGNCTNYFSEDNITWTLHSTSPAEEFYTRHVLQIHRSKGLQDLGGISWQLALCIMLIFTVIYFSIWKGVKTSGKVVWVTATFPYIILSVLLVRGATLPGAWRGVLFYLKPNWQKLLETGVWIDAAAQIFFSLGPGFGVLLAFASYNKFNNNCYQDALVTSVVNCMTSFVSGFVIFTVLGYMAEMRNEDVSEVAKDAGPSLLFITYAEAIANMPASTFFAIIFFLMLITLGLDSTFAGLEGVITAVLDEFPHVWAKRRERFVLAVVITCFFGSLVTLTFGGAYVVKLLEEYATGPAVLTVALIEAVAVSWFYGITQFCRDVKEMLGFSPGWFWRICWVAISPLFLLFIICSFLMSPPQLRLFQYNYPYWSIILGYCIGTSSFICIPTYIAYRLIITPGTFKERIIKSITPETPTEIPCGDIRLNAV
The target of data set [12] is Sodium-dependent dopamine transporter (Homo sapiens, UniProt Q01959). The experiment in a line: Inhibition of [3H]dopamine reuptake at human DAT expressed in HEK293 cells after 90 mins by scintillation counting. The format is cell-based. The procedure, abridged:
(§3)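 Uptake of [³H]DA or [³H]NE was measured in HEK293 cells stably expressing human DAT or NET. Values are from three independent experiments, each run in triplicate.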

Data set [13] deals with Sodium-dependent noradrenaline transporter (Homo sapiens, UniProt P23975). Kind of data set: Inhibition of [3H]norepinephrine reuptake at human NET expressed in HEK293 cells after 90 mins by scintillation counting. The data set is classed as cell-based. The essentials: as §3
Sodium-dependent noradrenaline transporter, sequence (P23975 whole entry): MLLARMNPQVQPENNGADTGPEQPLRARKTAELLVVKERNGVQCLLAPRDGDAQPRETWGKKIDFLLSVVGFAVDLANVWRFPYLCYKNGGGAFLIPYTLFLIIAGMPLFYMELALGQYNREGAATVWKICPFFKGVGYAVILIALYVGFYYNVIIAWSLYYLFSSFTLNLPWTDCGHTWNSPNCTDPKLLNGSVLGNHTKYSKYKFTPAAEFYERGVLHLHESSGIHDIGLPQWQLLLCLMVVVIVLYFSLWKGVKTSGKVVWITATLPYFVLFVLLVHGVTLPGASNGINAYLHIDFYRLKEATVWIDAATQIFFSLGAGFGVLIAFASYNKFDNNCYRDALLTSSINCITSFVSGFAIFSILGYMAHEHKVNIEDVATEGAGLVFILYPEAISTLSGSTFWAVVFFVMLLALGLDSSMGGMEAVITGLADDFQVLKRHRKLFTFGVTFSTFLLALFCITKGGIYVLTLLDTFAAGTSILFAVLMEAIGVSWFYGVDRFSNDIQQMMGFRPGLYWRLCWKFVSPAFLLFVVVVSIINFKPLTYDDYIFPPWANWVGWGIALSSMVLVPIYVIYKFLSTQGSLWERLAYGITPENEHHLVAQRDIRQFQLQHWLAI

T1 sequence (P30926 whole entry): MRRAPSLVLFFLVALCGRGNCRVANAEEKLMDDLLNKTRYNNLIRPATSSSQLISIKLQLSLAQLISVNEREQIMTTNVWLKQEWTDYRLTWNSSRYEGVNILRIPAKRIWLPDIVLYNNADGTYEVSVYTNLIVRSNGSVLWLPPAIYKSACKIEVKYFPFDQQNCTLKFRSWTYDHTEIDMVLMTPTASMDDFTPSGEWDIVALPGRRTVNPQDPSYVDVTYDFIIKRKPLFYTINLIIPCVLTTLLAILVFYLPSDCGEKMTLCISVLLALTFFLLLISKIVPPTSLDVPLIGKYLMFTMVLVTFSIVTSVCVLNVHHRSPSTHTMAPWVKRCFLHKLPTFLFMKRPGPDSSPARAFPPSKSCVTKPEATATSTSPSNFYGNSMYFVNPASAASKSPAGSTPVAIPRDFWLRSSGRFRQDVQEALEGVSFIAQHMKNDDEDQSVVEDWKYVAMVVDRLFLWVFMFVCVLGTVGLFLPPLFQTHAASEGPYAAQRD
T1 sequence (P43681 whole entry): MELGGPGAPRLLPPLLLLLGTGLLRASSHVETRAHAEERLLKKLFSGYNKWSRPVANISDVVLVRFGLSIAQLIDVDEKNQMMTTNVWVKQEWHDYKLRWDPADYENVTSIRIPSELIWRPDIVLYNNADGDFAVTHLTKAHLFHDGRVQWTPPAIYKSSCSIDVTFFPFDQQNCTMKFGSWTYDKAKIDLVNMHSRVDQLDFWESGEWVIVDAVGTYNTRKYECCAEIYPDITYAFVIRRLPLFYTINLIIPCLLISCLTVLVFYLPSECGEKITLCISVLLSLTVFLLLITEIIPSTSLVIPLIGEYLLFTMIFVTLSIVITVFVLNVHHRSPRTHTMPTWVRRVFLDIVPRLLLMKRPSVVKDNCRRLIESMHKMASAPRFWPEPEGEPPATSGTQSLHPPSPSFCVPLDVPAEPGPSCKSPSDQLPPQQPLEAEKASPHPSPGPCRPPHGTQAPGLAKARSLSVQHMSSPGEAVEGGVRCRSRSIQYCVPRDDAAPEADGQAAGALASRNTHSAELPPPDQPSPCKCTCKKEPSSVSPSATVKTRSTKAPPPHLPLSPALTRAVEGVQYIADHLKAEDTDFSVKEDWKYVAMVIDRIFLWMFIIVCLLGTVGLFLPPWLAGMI
Sodium-dependent dopamine transporter, sequence (Q01959 whole entry): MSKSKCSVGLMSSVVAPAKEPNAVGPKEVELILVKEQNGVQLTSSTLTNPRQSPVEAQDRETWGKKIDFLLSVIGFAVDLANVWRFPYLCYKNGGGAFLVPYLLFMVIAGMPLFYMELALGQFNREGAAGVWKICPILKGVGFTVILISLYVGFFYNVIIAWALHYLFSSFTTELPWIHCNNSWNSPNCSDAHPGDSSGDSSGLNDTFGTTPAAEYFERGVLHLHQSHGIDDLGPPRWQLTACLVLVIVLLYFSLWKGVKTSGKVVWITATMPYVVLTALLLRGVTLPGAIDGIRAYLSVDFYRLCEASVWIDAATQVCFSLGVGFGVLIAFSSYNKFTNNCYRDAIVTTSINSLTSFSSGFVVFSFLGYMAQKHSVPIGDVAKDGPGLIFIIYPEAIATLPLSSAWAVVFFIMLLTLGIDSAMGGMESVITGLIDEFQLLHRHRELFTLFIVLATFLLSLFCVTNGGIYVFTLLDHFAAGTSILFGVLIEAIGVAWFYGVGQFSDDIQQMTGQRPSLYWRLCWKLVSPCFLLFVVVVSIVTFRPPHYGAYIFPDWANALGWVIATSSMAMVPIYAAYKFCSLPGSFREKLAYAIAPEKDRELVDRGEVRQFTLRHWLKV

For `C[C@@H]1NC(C)(C)CO[C@@]1(O)c1cccc(F)c1`, the IC50 is 8.6 mg/kg in the data set on Mus musculus [1]; greater than 100 µM in [2]; 0.012 mg/kg in the data set with Mus musculus [4]; 4.4 mg/kg in the data set on Mus musculus [5]; greater than 15 mg/kg with Mus musculus [7]; greater than 100 µM in data set [9]. The Activity result with Mus musculus [3] and in the data set with Mus musculus [10] was “Non-toxic” throughout. Further, the Ratio IC50 with SH-EP1 was 1.7. The result in data set [6] and in [8] was inactive.

For `CC1NC(C)(C)COC1(O)c1ccc(Cl)c(Cl)c1` (racemic), the IC50 in the data set with Mus musculus [1] is greater than 15 mg/kg; in the data set on Mus musculus [4] it was 8.8 mg/kg; in the data set with Mus musculus [5], greater than 15 mg/kg; in the data set on Mus musculus [7], greater than 15 mg/kg. The Activity result in the data set on Mus musculus [3] and with Mus musculus [10] was “Non-toxic” throughout. The figures for the Ratio IC50 in the data set on SH-EP1 and with SH-SY5Y were 175 and 23, respectively. Moreover, the result in data set [6] and in [8] was inactive.

As to `CC1NC(C)(C)COC1(O)c1cccnc1` (racemic), the IC50 in data set [2] and in data set [9] was greater than 100 µM in each case. The Activity entry in the data set on Mus musculus [3] and with Mus musculus [10] was “Non-toxic” each time. The result in data set [6] and in data set [8] was inactive.

For `C[C@@H]1NC(C)(C)CO[C@@]1(O)c1ccccc1`, the IC50 with Mus musculus [1] was greater than 15 mg/kg; in [2] it was greater than 100 µM; in the data set with Mus musculus [4], greater than 15 mg/kg; with Mus musculus [5], greater than 15 mg/kg; with Mus musculus [7], greater than 15 mg/kg. Also, the Activity result with Mus musculus [3] and in the data set on Mus musculus [10] was “Non-toxic” in each case.

`COc1cccc([C@]2(O)OCC(C)(C)N[C@H]2C)c1`: the IC50 in the data set on Mus musculus [1] was greater than 15 mg/kg; with Mus musculus [4], 5.85 mg/kg; with Mus musculus [5] it was greater than 15 mg/kg; in the data set with Mus musculus [7] it was greater than 15 mg/kg; in data set [9], greater than 100 µM. Further, the Activity entry with Mus musculus [3] and in the data set on Mus musculus [10] was “Non-toxic” each time. Moreover, the Ratio IC50 with SH-EP1 was found to be 3.3. In addition, the result in [6] and in data set [8] was inactive.

Regarding `CCC[C@@H]1NC(C)(C)CO[C@@]1(O)c1cccc(Cl)c1`, the IC50 in the data set with Mus musculus [1] is greater than 15 mg/kg; in [2], 10 µM; with Mus musculus [4], 0.004 mg/kg; in data set [11], 4.13 µM; in the data set on Mus musculus [5], greater than 15 mg/kg; in [12], 0.03 µM. Besides, the IC50 is 4.7 mg/kg in the data set on Mus musculus [7], 18 µM in data set [9] and 0.031 µM in [13]. For the same molecule, the Activity entry in the data set with Mus musculus [3] and with Mus musculus [10] was “Non-toxic” throughout. In addition, the Ratio IC50 amounted to 240 in the data set on SH-EP1 and 154 with SH-SY5Y. The result in data set [6] and in data set [8] was inactive.

For the molecule `CC1NC(C)(C)COC1(O)c1ccccn1` (racemic), the IC50 in [2] and in data set [9] was greater than 100 µM each time. Also, the Activity result with Mus musculus [3] and with Mus musculus [10] was “Non-toxic” throughout. Also, the outcome in data set [6] and in data set [8] was inactive.
